ChEMBL document CHEMBL4330056, “Synthesis and Cytotoxic and Antiviral Profiling of Pyrrolo- and Furo-Fused 7-Deazapurine Ribonucleosides” (J Med Chem, 2018)
The source made the active and inactive calls. No cut-off for these calls is given here.

What was measured:
[1] = tested on: CCRF-CEM; experiment: Induction of cell cycle arrest in human CCRF-CEM cells assessed as accumulation at S phase at 5 times IC50 concentration after 24 hrs by propidium iodide-staining based flow cytometry (reference value: 41.08%); format: functional
[2] = tested on: U2OS; experiment: Antiproliferative activity against human U2OS cells after 3 days by MTS assay; format: functional, cell-based; conditions: 72 h
[3] = tested on: Human orthopneumovirus; experiment: Antiviral activity against Human respiratory syncytial virus A2 infected in Hep2 cells assessed as reduction in virus-induced cytopathic effect incubated for 4 days by CellTiter-Glo viability reagent based assay; format: functional, organism-based
[4] = Antiproliferative activity against human K562-TAX cells after 3 days by MTS assay; format: functional, cell-based; conditions: 72 h
[5] = tested on: HL-60; experiment: Antiproliferative activity against human HL60 cells after 72 hrs by XTT assay; format: functional, cell-based; conditions: HL-60, 72 h
[6] = tested on: Coxsackievirus B3; experiment: Antiviral activity against Human coxsackie B3 Nancy infected in human HeLa cells assessed as inhibited virus-induced cytopathic effect incubated for 2 days by XTT assay; format: functional, organism-based
[7] = tested on: HCT-116; experiment: Antiproliferative activity against p53 gene knocked out human HCT116 cells after 3 days by MTS assay; format: functional, cell-based; conditions: HCT-116, 72 h
[8] = tested on: CCRF-CEM; experiment: Induction of cell cycle arrest in human CCRF-CEM cells assessed as accumulation at G0/G1 phase at IC50 concentration after 24 hrs by propidium iodide-staining based flow cytometry (reference value: 39.70%); format: functional
[9] = tested on: CCRF-CEM; experiment: Inhibition of mitosis in human CCRF-CEM cells assessed Ser10 H3 phosphorylation positive cells at IC50 concentration after 24 hrs by flow cytometry relative to total cell population (reference value: 1.36%); format: functional; design: scale not given: the % may be the effect or the level left
[10] = tested on: CCRF-CEM; experiment: Induction of cell cycle arrest in human CCRF-CEM cells assessed as accumulation at subG1 phase at IC50 concentration after 24 hrs by propidium iodide-staining based flow cytometry (reference value: 3.45%); format: functional
[11] = tested on: CCRF-CEM; experiment: Induction of cell cycle arrest in human CCRF-CEM cells assessed as accumulation at G2/M phase at IC50 concentration after 24 hrs by propidium iodide-staining based flow cytometry (reference value: 19.22%); format: functional
[12] = tested on: CCRF-CEM; experiment: Inhibition of RNA synthesis in human CCRF-CEM cells assessed as RNA synthesis level at 5 times IC50 concentration after 24 hrs by BrU incorporation assay (reference value: 49.89%); format: functional; design: scale not given: the % may be the effect or the level left
[13] = tested on: CCRF-CEM; experiment: Inhibition of mitosis in human CCRF-CEM cells assessed Ser10 H3 phosphorylation positive cells at 5 times IC50 concentration after 24 hrs by flow cytometry relative to total cell population (reference value: 1.36%); format: functional; design: scale not given: the % may be the effect or the level left
[14] = tested on: Hepatitis C virus; experiment: Antiviral activity against Hepatitis C virus genotype 1b infected in human Huh-luc replicon cells after 3 days by luciferase assay; format: functional, organism-based, Hepacivirus hominis; conditions: subtype 1b, 72 h
[15] = tested on: HCT-116; experiment: Antiproliferative activity against human HCT116 cells after 3 days by MTS assay; format: functional, cell-based; conditions: HCT-116, 72 h
[16] = tested on: CCRF-CEM; experiment: Induction of cell cycle arrest in human CCRF-CEM cells assessed as accumulation at G2/M phase at 5 times IC50 concentration after 24 hrs by propidium iodide-staining based flow cytometry (reference value: 19.22%); format: functional
[17] = Cytotoxicity against human Hep2 cells assessed as reduction in cell viability after 3 days by CellTiter-Glo assay; format: cell-based; conditions: HEp-2 cells
[18] = tested on: CCRF-CEM; experiment: Inhibition of DNA synthesis in human CCRF-CEM cells assessed as DNA synthesis level at 5 times IC50 concentration after 24 hrs by BrdU incorporation assay (reference value: 43.39%); format: functional; design: scale not given: the % may be the effect or the level left
[19] = tested on: Hepatitis C virus; experiment: Antiviral activity against Hepatitis C virus genotype 2a infected in human Huh-luc replicon cells after 3 days by luciferase assay; format: functional, organism-based, Hepacivirus hominis; conditions: subtype 2a, 72 h
[20] = Antiproliferative activity against human CEM-DNR-bulk cells after 3 days by MTS assay; conditions: 72 h
[21] = tested on: K562; experiment: Antiproliferative activity against human K562 cells after 3 days by MTS assay; format: functional, cell-based; conditions: K562, 72 h
[22] = tested on: HeLa S3; experiment: Antiproliferative activity against human HeLaS3 cells after 72 hrs by XTT assay; format: functional, cell-based; conditions: HeLa S3, 72 h
[23] = tested on: CCRF-CEM; experiment: Induction of cell cycle arrest in human CCRF-CEM cells assessed as accumulation at S phase at IC50 concentration after 24 hrs by propidium iodide-staining based flow cytometry (reference value: 41.08%); format: functional
[24] = tested on: Human alphaherpesvirus 1; experiment: Antiviral activity against human herpesvirus 1 HF infected in African green monkey Vero cells assessed as inhibited virus-induced cytopathic effect incubated for 3 days by XTT assay; format: functional, organism-based
[25] = tested on: CCRF-CEM; experiment: Induction of cell cycle arrest in human CCRF-CEM cells assessed as accumulation at G0/G1 phase at 5 times IC50 concentration after 24 hrs by propidium iodide-staining based flow cytometry (reference value: 39.70%); format: functional
[26] = tested on: Influenza A virus; experiment: Antiviral activity against Influenza A virus (A/Mexico/4108/2009(H1N1)) infected in MDCK cells assessed as inhibited virus-induced cytopathic effect incubated for 2 days by XTT assay; format: functional, organism-based
[27] = tested on: MRC5; experiment: Antiproliferative activity against human MRC5 cells after 3 days by MTS assay; conditions: MRC5, 72 h
[28] = tested on: CCRF-CEM; experiment: Antiproliferative activity against human CCRF-CEM cells after 3 days by MTS assay; format: functional, cell-based; conditions: 72 h
[29] = tested on: HepG2; experiment: Antiproliferative activity against human HepG2 cells after 72 hrs by XTT assay; format: functional, cell-based; conditions: HepG2, 72 h
[30] = tested on: CCRF-CEM; experiment: Inhibition of RNA synthesis in human CCRF-CEM cells assessed as RNA synthesis level at IC50 concentration after 24 hrs by BrU incorporation assay (reference value: 49.89%); format: functional; design: scale not given: the % may be the effect or the level left
[31] = molecular target: T1, Adenosine kinase (Homo sapiens, UniProt P55263); experiment: Substrate activity at recombinant human ADK assessed as compound phosphorylation at 50 uM after 20 mins in presence of [3H]-adenosine by UPLC; format: ADME
T1 sequence (P55263 whole entry): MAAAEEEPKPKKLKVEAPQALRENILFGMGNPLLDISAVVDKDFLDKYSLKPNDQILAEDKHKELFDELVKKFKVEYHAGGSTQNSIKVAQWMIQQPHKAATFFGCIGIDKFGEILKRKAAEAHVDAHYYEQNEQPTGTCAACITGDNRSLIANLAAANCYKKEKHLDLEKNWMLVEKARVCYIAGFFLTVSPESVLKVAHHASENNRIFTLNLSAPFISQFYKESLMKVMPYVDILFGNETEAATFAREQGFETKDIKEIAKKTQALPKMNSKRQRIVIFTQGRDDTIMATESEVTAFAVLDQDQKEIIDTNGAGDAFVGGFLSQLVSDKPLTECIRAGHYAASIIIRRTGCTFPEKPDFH

[32] = tested on: CCRF-CEM; experiment: Inhibition of DNA synthesis in human CCRF-CEM cells assessed as DNA synthesis level at IC50 concentration after 24 hrs by BrdU incorporation assay (reference value: 43.39%); format: functional; design: scale not given: the % may be the effect or the level left
[33] = tested on: BJ; experiment: Antiproliferative activity against human BJ cells after 3 days by MTS assay; conditions: 72 h
[34] = tested on: dengue virus type 2; experiment: Antiviral activity against Dengue virus 2 Thailand/16681/84 infected in African green monkey Vero cells assessed as inhibition of virus replication incubated for 3 days by fluorescence microscopy; format: functional, organism-based
[35] = tested on: A549; experiment: Antiproliferative activity against human A549 cells after 3 days by MTS assay; format: functional, cell-based; conditions: A549, 72 h
[36] = tested on: CCRF-CEM; experiment: Induction of cell cycle arrest in human CCRF-CEM cells assessed as accumulation at subG1 phase at 5 times IC50 concentration after 24 hrs by propidium iodide-staining based flow cytometry (reference value: 3.45%); format: functional
[37] = molecular target: T1, Adenosine kinase; experiment: Inhibition of recombinant human ADK using [3H]-adenosine as substrate after 20 mins by TLC scanner-based analysis relative to control
Method in brief: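 ADK inhibition: 50 μM adenosine substrate with 10 μM test compound and 97 ng enzyme, 20 min at 37 °C.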

| SMILES | Activity [1] [%] | IC50 [2] [nM] | IC50 [4] [nM] | IC50 [7] [nM] | Activity [8] [%] | Activity [9] [%] | Activity [10] [%] | Activity [11] [%] | Activity [12] [%] | Activity [13] [%] | IC50 [15] [nM] | Activity [16] [%] | Activity [18] [%] | IC50 [20] [nM] | IC50 [22] [nM] | Activity [23] [%] | Activity [25] [%] | IC50 [27] [nM] | Activity [30] [%] | Activity [32] [%] | further results |
| --- | --- | --- | --- | --- | --- | --- | --- | --- | --- | --- | --- | --- | --- | --- | --- | --- | --- | --- | --- | --- | --- |
| COc1ncnc2c1c1c(ccn1C)n2[C@@H]1O[C@H](CO)[C@@H](O)[C@H]1O | 36.98 | 1300 | > 50000 | 620 | 37.73 | 1.48 | 3.68 | 17.2 | 28.3 | 1.5 | 360 | 15.4 | 12.29 | > 50000 | 1530 | 45.08 | 47.62 | 50000 | 31.19 | 31.44 | Activity [3]: inactive; IC50 [5]: 1440 nM; Activity [6]: inactive; EC50 [14]: 90 nM; CC50 at 72 h [17]: > 44400 nM; EC50 [19]: 280 nM; IC50 [21]: 510 nM; Activity [24]: inactive; Activity [26]: inactive; IC50 [28]: 440 nM; IC50 [29]: 2590 nM; Activity [31]: 47%; IC50 [33]: 4500 nM; Activity [34]: inactive; IC50 [35]: > 50000 nM; Activity [36]: 13.86%; IC50 [37]: > 10000 nM |
| Nc1ncnc2c1c(-c1cccs1)cn2[C@@H]1O[C@H](CO)[C@@H](O)[C@H]1O | 38.71 | 510 | 40 | 20 | 20.49 | 2.09 | 29.83 | 17.23 | 57.09 | 0.94 | 20 | 28.98 | 10.76 | 60 | 20 | 62.28 | 32.31 | > 50000 | 0.91 | 3.59 | IC50 [33]: > 50000 nM; IC50 [35]: 13100 nM; Activity [36]: 58.53% |
